This is an account of results in ChEMBL document CHEMBL1151808, “Substrate promiscuity of the cyclic dipeptide prenyltransferases from Aspergillus fumigatus ( section sign)” (J Nat Prod, 2009).

Assay [1] has as its system Aspergillus fumigatus. Put plainly: Activity at 1.62 uM Aspergillus fumigatus CdpNPT assessed as compound conversion rate at 1 mM after 16 hrs by HPLC analysis in presence of dimethylallyl diphosphate relative to L-tryptophan. Put shortly:
(§1)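 His6-CdpNPT (1.62 µM) or His6-FtmPT1 (1.68 µM) with 1 mM tryptophan derivative and 2 mM DMAPP in Tris-HCl pH 7.5/CaCl2, 37 °C for 2 or 16 h. MeOH quench, then RP18 HPLC with 30–70% MeOH gradient. Conversion expressed relative to L-tryptophan; two independent assays.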

Assay [2] has as its target Tryprostatin B synthase ftmPT1 (Aspergillus fumigatus) (UniProt Q4WAW7). Put plainly: Activity at 1.68 uM Aspergillus fumigatus FtmPT1 assessed as compound conversion rate at 1 mM after 2 hrs by HPLC analysis in presence of dimethylallyl diphosphate relative to L-tryptophan. An outline of the steps: as §1
Assay [3] has as its system Aspergillus fumigatus. The assay can be described thus: Activity at 1.62 uM Aspergillus fumigatus CdpNPT assessed as compound conversion rate at 1 mM after 2 hrs by HPLC analysis in presence of dimethylallyl diphosphate relative to L-tryptophan. Put shortly:
as §1

Assay [4] addresses Tryprostatin B synthase ftmPT1 (Aspergillus fumigatus) (UniProt Q4WAW7). The assay can be described thus: Activity at 1.68 uM Aspergillus fumigatus FtmPT1 assessed as compound conversion rate at 1 mM after 16 hrs by HPLC analysis in presence of dimethylallyl diphosphate relative to L-tryptophan. An outline of the steps: as §1
Assay [5] shares this target. The assay can be described thus: Activity at 1.68 uM Aspergillus fumigatus FtmPT1 assessed as compound conversion at 1 mM after 2 hrs by HPLC analysis in presence of dimethylallyl diphosphate.
For assay [6] the target is unchanged. The assay can be described thus: Activity at 0.54 uM Aspergillus fumigatus FtmPT1 assessed as compound conversion at 1 mM after 2 hrs by HPLC analysis in presence of dimethylallyl diphosphate. Put shortly: (§2)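 Performed in 50 mM Tris-HCl (pH 7.5) with 10 mM CaCl2, 1 mM tryptophan or derivative, and 2 mM DMAPP, using purified His6-tagged recombinant enzyme at 37 °C. Reactions were stopped with an equal volume of MeOH and protein removed by centrifugation. Products were quantified by RP18 HPLC as the conversion rate of substrate. Two independent assays were run.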

The target is the same in assay [7]. Put plainly: Activity at 0.28 uM Aspergillus fumigatus FtmPT1 assessed as compound conversion at 1 mM after 2 hrs by HPLC analysis in presence of dimethylallyl diphosphate. Put shortly:
as §2

For assay [8] the target is unchanged. Put plainly: Ratio Kcat to Km for Aspergillus fumigatus FtmPT1 by HPLC analysis relative to L-tryptophan.
In assay [9] the test system is Aspergillus fumigatus. Put plainly: Activity at 0.54 uM Aspergillus fumigatus CdpNPT assessed as compound conversion rate at 1 mM after 2 hrs by HPLC analysis in presence of dimethylallyl diphosphate. Put shortly:
(§3)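 Recombinant His6-CdpNPT (0.11–1.62 µM) with 1 mM substrate and 2 mM DMAPP in 50 mM Tris-HCl pH 7.5, 10 mM CaCl2, 100 µL, 37 °C for 2 h. Heat-inactivated enzyme served as control. Stopped with MeOH, protein spun off, products read by RP18 HPLC as peaks and retention times, conversion from peak areas.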

In assay [10] the test system is Aspergillus fumigatus. Put plainly: Activity at 0.28 uM Aspergillus fumigatus CdpNPT assessed as compound conversion rate at 1 mM after 2 hrs by HPLC analysis in presence of dimethylallyl diphosphate. Put shortly:
as §3

Assay [11] relates to Aspergillus fumigatus. The assay can be described thus: Activity at 0.11 to 1.62 uM Aspergillus fumigatus CdpNPT assessed as product formation at 1 mM after 2 hrs by HPLC analysis. An outline of the steps:
as §3

Assay [12] deals with Aspergillus fumigatus. The assay can be described thus: Activity at 0.11 uM Aspergillus fumigatus CdpNPT assessed as compound conversion rate at 1 mM after 2 hrs by HPLC analysis in presence of dimethylallyl diphosphate. An outline of the steps:
as §3

For assay [13], the system named is Aspergillus fumigatus. Put plainly: Activity at Aspergillus fumigatus CdpNPT by HPLC analysis. An outline of the steps:
(§4)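 Kinetics: 2 mM DMAPP (final) with L-tryptophan up to 5 mM, or cyclic dipeptides, in Tris-HCl pH 7.5/CaCl2 at 37 °C. Products quantified by HPLC. Km and kcat from Lineweaver-Burk and Hanes-Woolf plots; kcat/Km expressed as ratio to L-tryptophan.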

Assay [14] concerns Aspergillus fumigatus. The assay can be described thus: Ratio Kcat to Km for Aspergillus fumigatus CdpNPT by HPLC analysis relative to L-tryptophan. An outline of the steps: as §4
In assay [15] the test system is Aspergillus fumigatus. Put plainly: Activity at 1.62 uM Aspergillus fumigatus CdpNPT assessed as compound conversion rate at 1 mM after 2 hrs by HPLC analysis in presence of dimethylallyl diphosphate. Put shortly:
as §2

In assay [16] the target is Tryprostatin B synthase ftmPT1 (Aspergillus fumigatus) (UniProt Q4WAW7). Put plainly: Activity at 1.12 uM Aspergillus fumigatus FtmPT1 assessed as compound conversion rate at 1 mM after 16 hrs by HPLC analysis in presence of dimethylallyl diphosphate. An outline of the steps: as §2
Sequence of Tryprostatin B synthase ftmPT1 (Aspergillus fumigatus) (Q4WAW7 whole entry): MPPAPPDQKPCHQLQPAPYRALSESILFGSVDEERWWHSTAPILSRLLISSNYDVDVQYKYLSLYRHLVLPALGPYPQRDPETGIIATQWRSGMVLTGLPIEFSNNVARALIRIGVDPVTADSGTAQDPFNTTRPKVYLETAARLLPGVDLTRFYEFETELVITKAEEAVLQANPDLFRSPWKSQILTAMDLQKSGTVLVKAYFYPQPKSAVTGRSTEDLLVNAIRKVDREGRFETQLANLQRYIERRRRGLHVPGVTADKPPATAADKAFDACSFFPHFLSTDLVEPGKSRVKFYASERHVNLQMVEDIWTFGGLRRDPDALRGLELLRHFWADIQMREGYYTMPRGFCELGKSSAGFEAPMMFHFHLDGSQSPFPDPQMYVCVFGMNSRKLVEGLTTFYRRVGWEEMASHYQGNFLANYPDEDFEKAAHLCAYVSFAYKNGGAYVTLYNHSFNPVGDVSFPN
For assay [17], the system named is Aspergillus fumigatus. The assay can be described thus: Activity at 1.62 uM Aspergillus fumigatus CdpNPT assessed as compound retention time after 2 hrs by HPLC analysis. Put shortly:
as §3

Assay [18] has as its system Aspergillus fumigatus. The assay can be described thus: Activity at 1.62 uM Aspergillus fumigatus CdpNPT assessed as compound conversion rate after 2 hrs by HPLC analysis. An outline of the steps:
as §3

For assay [19], the target named is Tryprostatin B synthase ftmPT1 (Aspergillus fumigatus) (UniProt Q4WAW7). The assay can be described thus: Activity at 1.12 uM Aspergillus fumigatus FtmPT1 assessed as compound retention time after 2 hrs by HPLC analysis. Put shortly:
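His6-FtmPT1 at 1.12 µM, 100 µL, in 50 mM Tris-HCl pH 7.5, 10 mM CaCl2 with DMAPP, 37 °C for 2 h. HPLC product retention time recorded.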

Activity calls are given as the source filed them. The calls are words filed in the database; no cut-off is given here.

In the case of `N[C@H](CC(=O)O)Cc1c[nH]c2ccccc12`, the Activity is < 1.1% with Aspergillus fumigatus [1], < 5.5% in assay [2], < 3.4% in the assay on Aspergillus fumigatus [3] and < 1.1% in [4].

In the case of `Cc1cccc2c(CC(N)C(=O)O)c[nH]c12` (racemic), the Activity in the assay on Aspergillus fumigatus [1] stood at 37.9%; in [2], 76.4%; in the assay with Aspergillus fumigatus [3], 50.6%; in assay [4], 64.1%.

As to `O=C1N[C@@H](Cc2c[nH]c3ccccc23)C(=O)N2CCC[C@@H]12`, the outcome in assay [5], in [6] and in [7] was Active. The Ratio in assay [8] turned out to be 675.

`Cn1cc(CC(N)C(=O)O)c2ccccc21` (racemic): the Activity in the assay on Aspergillus fumigatus [1] is < 0.3%; in assay [2] it was < 1.7%; in the assay with Aspergillus fumigatus [3] it was < 1.1%; in assay [4], < 0.3%.

On to `Cc1ccc2c(CC(N)C(=O)O)c[nH]c2c1` (racemic), for which the Activity was 13.5% with Aspergillus fumigatus [1], 148% in assay [2], < 0.9% in the assay on Aspergillus fumigatus [3] and 96% in assay [4].

On to `O=C(O)Cc1c[nH]c2ccccc12`, for which the Activity was 45.3% with Aspergillus fumigatus [1], < 2.8% in assay [2], < 1.7% in the assay with Aspergillus fumigatus [3] and < 0.6% in [4].

As to `CC(N)(Cc1c[nH]c2ccccc12)C(=O)O` (racemic), the Activity in the assay on Aspergillus fumigatus [1] was 24.5%; in assay [2] it was < 2.3%; in the assay on Aspergillus fumigatus [3], 25%; in [4], 1%.

On to `N[C@@H](Cc1c[nH]c2ccc(O)cc12)C(=O)O`, for which the Activity is < 0.3% in the assay with Aspergillus fumigatus [1], < 1.3% in assay [2], < 0.8% in the assay with Aspergillus fumigatus [3] and < 0.3% in [4].

With `Cc1cccc2[nH]cc(CC(N)C(=O)O)c12` (racemic), the Activity came out at 61.4% with Aspergillus fumigatus [1], 16% in assay [2], 72.6% in the assay with Aspergillus fumigatus [3] and 19.4% in assay [4].

`NC(Cc1c[nH]c2cc(F)ccc12)C(=O)O` (racemic): the Activity in the assay with Aspergillus fumigatus [1] is 13.8%; in assay [2], 55.1%; with Aspergillus fumigatus [3], 17.7%; in [4] it was 55.5%.

As for `Cc1ccc2[nH]cc(CC(N)C(=O)O)c2c1` (racemic), the Activity with Aspergillus fumigatus [1] is 20.2%; in assay [2], < 2.4%; in the assay with Aspergillus fumigatus [3], < 1.5%; in [4], 10.3%.

With `NCCc1c[nH]c2ccccc12`, the Activity in the assay with Aspergillus fumigatus [1] was < 1%; in assay [2] it was < 5.3%; in the assay on Aspergillus fumigatus [3], < 3.3%; in [4] it was < 1.1%.

Regarding `N[C@@H](Cc1c[nH]c2ccc(F)cc12)C(=O)O`, the Activity was 1.9% in the assay on Aspergillus fumigatus [1], < 1.2% in [2], < 0.7% with Aspergillus fumigatus [3] and 4.3% in assay [4].

On to `O=C1N[C@H](Cc2c[nH]c3ccccc23)C(=O)N[C@H]1Cc1ccc(O)cc1`, for which the outcome with Aspergillus fumigatus [9], in the assay with Aspergillus fumigatus [10], in the assay with Aspergillus fumigatus [11] and in the assay with Aspergillus fumigatus [12] was Active. For the same molecule, the Km in the assay with Aspergillus fumigatus [13] came out at 128 µM. For the same molecule, the kcat in the assay with Aspergillus fumigatus [13] is 0.46 s⁻¹. Further, in the assay with Aspergillus fumigatus [14], the Ratio was 598.

Regarding `N[C@@H](Cc1ccc(O)cc1)C(=O)O`, the result (in the assay with Aspergillus fumigatus [15]; in [16]) was inactive.

Take `N[C@@H](Cc1c[nH]c2ccccc12)C(=O)O`: the Activity with Aspergillus fumigatus [17] came out at 16.5 min; in the assay on Aspergillus fumigatus [18], 18.1%; in assay [19], 13.9 min. Also, the outcome with Aspergillus fumigatus [11] was Active. Also, in the assay with Aspergillus fumigatus [13], the Km is 830 µM. Besides, the kcat in the assay on Aspergillus fumigatus [13] came to 0.005 s⁻¹.

As to `CN[C@@H](Cc1c[nH]c2ccccc12)C(=O)O`, the Activity is 114% in the assay on Aspergillus fumigatus [1], < 3.7% in assay [2], 126% in the assay with Aspergillus fumigatus [3] and 29.4% in [4].

`NC(Cc1c[nH]c2ccc(Br)cc12)C(=O)O` (racemic): the Activity with Aspergillus fumigatus [1] is < 0.4%; in assay [2] it was < 1.9%; in the assay with Aspergillus fumigatus [3], < 1.2%; in assay [4] it was < 0.4%.
